Experimental data taken from PMC12122681 (Nature Communications, 2025).

Legend:
[1] = test system: fungal IPC synthase; conditions: in words; cited from earlier work
[2] = molecular target: His-tagged S. cerevisiae IPC synthase complex (Aur1-Kei1), wild type (S. cerevisiae) (UniProt P36107); assay: MST
[3] = molecular target: the F158Y and A240C mutations (Aur1-Kei1 mutant complexes); assay: MST
[4] = molecular target: His-tagged Aur1-Kei1 complex with Aur1 H157Y (S. cerevisiae) (UniProt P36107); assay: MST
[5] = test system: unpurified membrane-embedded IPC synthase; conditions: cited from earlier work
[6] = test system: Aur1-Kei1 complex; assay: Thermal shift assay; assay type: binding, Saccharomyces cerevisiae; conditions: 10 µM PI or 10 µM C6-ceramide, 1 h at 4 °C, 5% DMSO; compared to the control
Procedure, shortened: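 nanoDSF on 0.1 mg/mL purified complex in 25 mM HEPES pH 7.5, 150 mM NaCl, 0.01% LMNG. Protein was held 1 h at 4 °C with final 10 µM PI or 10 µM C6-ceramide in 5% DMSO. Intrinsic fluorescence at 330 and 350 nm was read from 35 to 95 °C at […]. Tm was taken from the first-derivative peak of Em350/Em330, averaged over three measurements.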

[7] = molecular target: the molecule itself; assay: cryo-EM structure
[8] = molecular target: the molecule itself; assay: SEC + cross-linking + native gel or EMSA

CCCCCCCCCC[C@H](C)[C@@H](O)[C@@H](C)/C=C(C)/C=C(\C)C(=O)[C@H](C)/C=C(\C)C(=O)O[C@H](CO)[C@@H](O)[C@H](O)C(=O)O [khafrefungin]
inhibition of fungal IPC synthase [1]: effective inhibitors of fungal IPC synthase

C=C1/C=C(\C)[C@H](CC)CC(=O)[C@H](C)C(=O)[C@@](O)(CO)C/C(OC)=C/[C@@H](C)C1 [rustmicin]
inhibition of fungal IPC synthase [1]: effective inhibitors of fungal IPC synthase

Aureobasidin A (peptide)
Kd [2]: 57.7 nM
fold weakening of the binding affinity against the WT complex [3]: 1.5 to 2 fold
fold reduction in binding affinity against the WT complex [4]: 30 fold

ceramide
kinetic value for ceramide [5]: 3 µM
effect on protein stability [6]: did not enhance protein stability

B1: S. cerevisiae Aur1, catalytic subunit of IPC synthase (enzyme)
chain: MANPFSRWFLSERPPNCHVADLETSLDPHQTLLKVQKYKPALSDWVHYIFLGSIMLFVFITNPAPWIFKILFYCFLGTLFIIPATSQFFFNALPILTWVALYFTSSYFPDDRRPPITVKVLPAVETILYGDNLSDILATSTNSFLDILAWLPYGLFHFGAPFVVAAILFVFGPPTVLQGYAFAFGYMNLFGVIMQNVFPAAPPWYKILYGLQSANYDMHGSPGGLARIDKLLGINMYTTAFSNSSVIFGAFPSLHSGCATMEALFFCYCFPKLKPLFIAYVCWLWWSTMYLTHHYFVDLMAGSVLSYVIFQYTKYTHLPIVDTSLFCRWSYTSIEKYDISKSDPLAADSNDIESVPLSNLELDFDLNMTDEPSVSPSLFDGSTSVSRSSATSITSLGVKRA
modifications: two major bands likely correspond to the glycosylated and non-glycosylated forms (sites not given)
stoichiometry N [7]: 2

B2: S. cerevisiae IPC synthase complex (Aur1-Kei1 complex), wild type (complex)
chain 1: MANPFSRWFLSERPPNCHVADLETSLDPHQTLLKVQKYKPALSDWVHYIFLGSIMLFVFITNPAPWIFKILFYCFLGTLFIIPATSQFFFNALPILTWVALYFTSSYFPDDRRPPITVKVLPAVETILYGDNLSDILATSTNSFLDILAWLPYGLFHFGAPFVVAAILFVFGPPTVLQGYAFAFGYMNLFGVIMQNVFPAAPPWYKILYGLQSANYDMHGSPGGLARIDKLLGINMYTTAFSNSSVIFGAFPSLHSGCATMEALFFCYCFPKLKPLFIAYVCWLWWSTMYLTHHYFVDLMAGSVLSYVIFQYTKYTHLPIVDTSLFCRWSYTSIEKYDISKSDPLAADSNDIESVPLSNLELDFDLNMTDEPSVSPSLFDGSTSVSRSSATSITSLGVKRA
chain 2: MRSSLLTLPKSFLGFMPLYLAVEIVLGISILNKCSGAYGILALFTGHPLDFMQWIAYLWSVFTLIVFSQGLYLIHKPNLLVFSQICVLYTIDTISTCFFTLWFTTQWFTLEDTANIDGNNALQSNPISTGKLTERGIDISKQSATESYEYTMTILITLVSLIFRFYFNFILASFVQELLHHPKYLVDRDDVEQNLKNKPIWKRLWAKSQKGCYKLCKNLLE
modifications: two major bands likely correspond to the glycosylated and non-glycosylated forms (sites not given)
stoichiometry N [8]: 2
